{"source": "paper PMC5114172", "about": "(Journal of applied toxicology : JAT, 2016)", "type_in_all_cases": "cell-based, human", "key": {"monocyte-depleted PBMCs": {"system": "monocyte-depleted PBMCs", "assay": "Cell viability, trypan blue exclusion", "conditions": "for Percent Viable Cells / decrease in viability: MD-PBMCs"}, "PBMCs with Granulocytes": {"system": "PBMCs with Granulocytes", "assay": "Cell viability, trypan blue exclusion", "conditions": "for Percent Viable Cells: PBMCs with Granulocytes"}, "Granulocytes": {"system": "Granulocytes", "assay": "IL-1β secretion assay", "procedure,_shortened": "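NK cells, MD-PBMCs, PBMCs or granulocytes (1.5 million/mL) or PBMC+granulocytes (0.75 million/mL each), per donor, exposed 24 h, 48 h or 6 days to 0.05–5 μM test compound diluted from DMSO stock, with DMSO controls. Supernatants kept at −70 °C. IL-1β by sandwich ELISA: HRP detection antibody, acid-stopped substrate, A450 against standards. Detection limit 3 pg/mL; triplicates; ANOVA then t test versus control, p<0.05.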"}, "PBMCs": {"system": "PBMCs", "assay": "Cell viability, trypan blue exclusion", "conditions": "for Percent Viable Cells / decrease in viability: PBMCs"}}}
{"compound": "CCC[CH2][Sn][CH2]CCC", "note": "[DBT, Dibutyltin]", "values": [{"measurement": "average decrease in viability", "setting": "monocyte-depleted PBMCs; MD-PBMC, 24 h, 5 μM DBT", "value": 15, "unit": "%"}, {"measurement": "Percent Viable Cells", "setting": "monocyte-depleted PBMCs; 24 h, 0.05 μM DBT", "value": "98±2", "unit": "%"}, {"measurement": "Percent Viable Cells", "setting": "monocyte-depleted PBMCs; 24 h, 0.1 μM DBT", "value": "98±1", "unit": "%"}, {"measurement": "Percent Viable Cells", "setting": "monocyte-depleted PBMCs; 24 h, 0.25 μM DBT", "value": "97±1", "unit": "%"}, {"measurement": "Percent Viable Cells", "setting": "monocyte-depleted PBMCs; 24 h, 0.5 μM DBT", "value": "91±8", "unit": "%"}, {"measurement": "Percent Viable Cells", "setting": "monocyte-depleted PBMCs; 24 h, 1 μM DBT", "value": "92±4", "unit": "%"}, {"measurement": "Percent Viable Cells", "setting": "monocyte-depleted PBMCs; 24 h, 2.5 μM DBT", "value": "74±15", "unit": "%"}, {"measurement": "Percent Viable Cells", "setting": "monocyte-depleted PBMCs; 24 h, 5 μM DBT", "value": "80±9", "unit": "%"}, {"measurement": "decrease in viability", "setting": "monocyte-depleted PBMCs; 24 h, 2.5 and 5 μM DBT", "value": 15, "unit": "%"}, {"measurement": "Percent Viable Cells", "setting": "monocyte-depleted PBMCs; 48 h, 0.05 μM DBT", "value": "96±2", "unit": "%"}, {"measurement": "Percent Viable Cells", "setting": "monocyte-depleted PBMCs; 48 h, 0.1 μM DBT", "value": "97±1", "unit": "%"}, {"measurement": "Percent Viable Cells", "setting": "monocyte-depleted PBMCs; 48 h, 0.25 μM DBT", "value": "96±2", "unit": "%"}, {"measurement": "Percent Viable Cells", "setting": "monocyte-depleted PBMCs; 48 h, 0.5 μM DBT", "value": "94±3", "unit": "%"}, {"measurement": "Percent Viable Cells", "setting": "monocyte-depleted PBMCs; 48 h, 1 μM DBT", "value": "80±11", "unit": "%"}, {"measurement": "Percent Viable Cells", "setting": "monocyte-depleted PBMCs; 48 h, 2.5 μM DBT", "value": "56±20", "unit": "%"}, {"measurement": "decrease in viability", "setting": "monocyte-depleted PBMCs; 48 h, 2.5 μM DBT", "value": 38, "unit": "%"}, {"measurement": "Percent Viable Cells", "setting": "monocyte-depleted PBMCs; 48 h, 5 μM DBT", "value": "55±10", "unit": "%"}, {"measurement": "decrease in viability", "setting": "monocyte-depleted PBMCs; 48 h, 5 μM DBT", "value": 35, "unit": "%"}, {"measurement": "Percent Viable Cells", "setting": "monocyte-depleted PBMCs; 6 day, 0.05 μM DBT", "value": "89±8", "unit": "%"}, {"measurement": "Percent Viable Cells", "setting": "monocyte-depleted PBMCs; 6 day, 0.1 μM DBT", "value": "86±7", "unit": "%"}, {"measurement": "Percent Viable Cells", "setting": "monocyte-depleted PBMCs; 6 day, 0.25 μM DBT", "value": "81±13", "unit": "%"}, {"measurement": "Percent Viable Cells", "setting": "monocyte-depleted PBMCs; 6 day, 0.5 μM DBT", "value": "67±13", "unit": "%"}, {"measurement": "Percent Viable Cells", "setting": "monocyte-depleted PBMCs; 6 day, 1 μM DBT", "value": "52±11", "unit": "%"}, {"measurement": "Percent Viable Cells", "setting": "monocyte-depleted PBMCs; 6 day, 2.5 μM DBT", "value": "47±9", "unit": "%"}, {"measurement": "Percent Viable Cells", "setting": "monocyte-depleted PBMCs; 6 day, 5 μM DBT", "value": "52±8", "unit": "%"}, {"measurement": "average decrease in viability", "setting": "PBMCs with Granulocytes; PBMC+granulocytes, 24 h, 5 μM DBT", "value": 16, "unit": "%"}, {"measurement": "Percent Viable Cells", "setting": "PBMCs with Granulocytes; 24 h, 0.05 μM DBT", "value": "94±3", "unit": "%"}, {"measurement": "Percent Viable Cells", "setting": "PBMCs with Granulocytes; 24 h, 0.1 μM DBT", "value": "93±6", "unit": "%"}, {"measurement": "Percent Viable Cells", "setting": "PBMCs with Granulocytes; 24 h, 0.25 μM DBT", "value": "93±4", "unit": "%"}, {"measurement": "Percent Viable Cells", "setting": "PBMCs with Granulocytes; 24 h, 0.5 μM DBT", "value": "94±5", "unit": "%"}, {"measurement": "Percent Viable Cells", "setting": "PBMCs with Granulocytes; 24 h, 1 μM DBT", "value": "88±6", "unit": "%"}, {"measurement": "Percent Viable Cells", "setting": "PBMCs with Granulocytes; 24 h, 2.5 μM DBT", "value": "84±8", "unit": "%"}, {"measurement": "Percent Viable Cells", "setting": "PBMCs with Granulocytes; 24 h, 5 μM DBT", "value": "77±4", "unit": "%"}, {"measurement": "Percent Viable Cells", "setting": "PBMCs with Granulocytes; 48 h, 0.05 μM DBT", "value": "93±5", "unit": "%"}, {"measurement": "Percent Viable Cells", "setting": "PBMCs with Granulocytes; 48 h, 0.1 μM DBT", "value": "94±2", "unit": "%"}, {"measurement": "Percent Viable Cells", "setting": "PBMCs with Granulocytes; 48 h, 0.25 μM DBT", "value": "93±5", "unit": "%"}, {"measurement": "Percent Viable Cells", "setting": "PBMCs with Granulocytes; 48 h, 0.5 μM DBT", "value": "92±2", "unit": "%"}, {"measurement": "Percent Viable Cells", "setting": "PBMCs with Granulocytes; 48 h, 1 μM DBT", "value": "88±10", "unit": "%"}, {"measurement": "Percent Viable Cells", "setting": "PBMCs with Granulocytes; 48 h, 2.5 μM DBT", "value": "50±29", "unit": "%"}, {"measurement": "Percent Viable Cells", "setting": "PBMCs with Granulocytes; 48 h, 5 μM DBT", "value": "49±12", "unit": "%"}, {"measurement": "Percent Viable Cells", "setting": "PBMCs with Granulocytes; 6 day, 0.05 μM DBT", "value": "80±7", "unit": "%"}, {"measurement": "Percent Viable Cells", "setting": "PBMCs with Granulocytes; 6 day, 0.1 μM DBT", "value": "72±10", "unit": "%"}, {"measurement": "Percent Viable Cells", "setting": "PBMCs with Granulocytes; 6 day, 0.25 μM DBT", "value": "74±8", "unit": "%"}, {"measurement": "Percent Viable Cells", "setting": "PBMCs with Granulocytes; 6 day, 0.5 μM DBT", "value": "54±10", "unit": "%"}, {"measurement": "Percent Viable Cells", "setting": "PBMCs with Granulocytes; 6 day, 1 μM DBT", "value": "50±12", "unit": "%"}, {"measurement": "Percent Viable Cells", "setting": "PBMCs with Granulocytes; 6 day, 2.5 μM DBT", "value": "32±15", "unit": "%"}, {"measurement": "Percent Viable Cells", "setting": "PBMCs with Granulocytes; 6 day, 5 μM DBT", "value": "37±10", "unit": "%"}, {"measurement": "effect on viability compared to the control", "setting": "PBMCs with Granulocytes; PBMCs+granulocytes, 24 h, 0.05–2.5 μM DBT", "value": "no effect"}, {"measurement": "Secretion of IL-1β", "setting": "Granulocytes; 4 donors, 24 h, any of the conditions tested, limit of detection", "value": "≤ 3", "unit": "pg/mL"}, {"measurement": "average of the maximum fold increase in IL-β secretion", "setting": "Granulocytes; 24 h, across donors", "value": 3.7, "unit": "fold"}, {"measurement": "change in IL-1β secretion", "setting": "Granulocytes; 48 h, 0.25–5 μM DBT, cells from 3 of the 4 donors", "value": "increases"}, {"measurement": "average decrease in viability", "setting": "PBMCs; PBMC, 24 h, 5 μM DBT", "value": 31, "unit": "%"}, {"measurement": "Percent Viable Cells", "setting": "PBMCs; 24 h, 0.05 μM DBT", "value": "96±4", "unit": "%"}, {"measurement": "Percent Viable Cells", "setting": "PBMCs; 24 h, 0.1 μM DBT", "value": "97±3", "unit": "%"}, {"measurement": "Percent Viable Cells", "setting": "PBMCs; 24 h, 0.25 μM DBT", "value": "96±3", "unit": "%"}, {"measurement": "Percent Viable Cells", "setting": "PBMCs; 24 h, 0.5 μM DBT", "value": "95±3", "unit": "%"}, {"measurement": "Percent Viable Cells", "setting": "PBMCs; 24 h, 1 μM DBT", "value": "86±7", "unit": "%"}, {"measurement": "Percent Viable Cells", "setting": "PBMCs; 24 h, 2.5 μM DBT", "value": "69±10", "unit": "%"}, {"measurement": "Percent Viable Cells", "setting": "PBMCs; 24 h, 5 μM DBT", "value": "65±8", "unit": "%"}, {"measurement": "decrease in viability", "setting": "PBMCs; 24 h, 2.5 and 5 μM DBT", "value": 25, "unit": "%"}, {"measurement": "Percent Viable Cells", "setting": "PBMCs; 48 h, 0.05 μM DBT", "value": "93±3", "unit": "%"}, {"measurement": "Percent Viable Cells", "setting": "PBMCs; 48 h, 0.1 μM DBT", "value": "94±4", "unit": "%"}, {"measurement": "Percent Viable Cells", "setting": "PBMCs; 48 h, 0.25 μM DBT", "value": "94±4", "unit": "%"}, {"measurement": "Percent Viable Cells", "setting": "PBMCs; 48 h, 0.5 μM DBT", "value": "91±8", "unit": "%"}, {"measurement": "Percent Viable Cells", "setting": "PBMCs; 48 h, 1 μM DBT", "value": "74±16", "unit": "%"}, {"measurement": "Percent Viable Cells", "setting": "PBMCs; 48 h, 2.5 μM DBT", "value": "56±13", "unit": "%"}, {"measurement": "decrease in viability", "setting": "PBMCs; 48 h, 2.5 μM DBT", "value": 38, "unit": "%"}, {"measurement": "Percent Viable Cells", "setting": "PBMCs; 48 h, 5 μM DBT", "value": "56±8", "unit": "%"}, {"measurement": "decrease in viability", "setting": "PBMCs; 48 h, 5 μM DBT", "value": 35, "unit": "%"}]}
